From ChEMBL document CHEMBL2346541, “Synthesis and evaluation of quinazoline derivatives as phosphodiesterase 7 inhibitors” (Bioorg Med Chem, 2013)

These compounds were tested against Phosphodiesterase 7 (Homo sapiens, UniProt Q13946+Q9NP56) (assay: Inhibition of PDE7 catalytic domain (unknown origin) using [3H]-cAMP as substrate after 1 hr by scintillation proximity assay).
Type: protein assay
Method in brief: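 Test compounds were dissolved in DMSO (10 mM stock) and run as a dilution series. It was stirred 1 h at room temperature, stopped with PDE SPA beads, settled 20 min and counted. Assays were run in triplicate, and IC50 was calculated.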

| IC50 | Compound |
| --- | --- |
| 44 µM | CC(C)c1nc(SCc2ccc(-c3ccccc3C(=O)O)cc2)c2ccccc2n1 |
| 0.85 µM | CC(C)c1nc(SCc2ccc(-c3cccc(C(=O)O)c3)cc2)c2ccccc2n1 |
| 0.93 µM | CC(C)c1nc(SCc2ccc(-c3ccc(C(=O)O)cc3)cc2)c2ccccc2n1 |
| > 100 µM | Brc1cc(Br)c2c(SCc3ccc(-c4cccc(-c5nnn[nH]5)c4)cc3)nc(CCc3ccccc3)nc2c1 |
| 3.6 µM | COc1cc2c(SCc3ccc(-c4ccccc4-c4nnn[nH]4)cc3)nc(CCc3ccccc3)nc2c(OC)c1OC |
| > 100 µM | N#Cc1ccccc1-c1ccc(CSc2ncnc3ccccc23)cc1 |
| > 100 µM | Cc1nc(SCc2ccc(-c3ccccc3C#N)cc2)c2ccccc2n1 |
| > 100 µM | N#Cc1ccccc1-c1ccc(CSc2nc(C(Cl)(Cl)Cl)nc3ccccc23)cc1 |
| > 100 µM | N#Cc1ccccc1-c1ccc(CSc2nc(SCc3ccc(F)cc3)nc3ccccc23)cc1 |
| > 100 µM | N#Cc1ccccc1-c1ccc(CSc2nc(SCc3ccc([N+](=O)[O-])cc3)nc3ccccc23)cc1 |
| > 100 µM | COC(=O)c1ccccc1-c1ccc(CSc2nc(C(C)C)nc3ccccc23)cc1 |
| 33 µM | COC(=O)c1ccc(-c2ccc(CSc3nc(C(C)C)nc4ccccc34)cc2)cc1 |
| 6.8 µM | Fc1ccc(CSc2nc(SCc3ccc(-c4ccccc4-c4nnn[nH]4)cc3)c3ccccc3n2)cc1 |
| 3.3 µM | COc1cccc(CSc2nc(SCc3ccc(-c4ccccc4-c4nnn[nH]4)cc3)c3ccccc3n2)c1 |
| 7.2 µM | c1ccc2c(SCc3ccc(-c4ccc(-c5nnn[nH]5)cc4)cc3)ncnc2c1 |
| 8 µM | Cc1nc(SCc2ccc(-c3ccc(-c4nnn[nH]4)cc3)cc2)c2ccccc2n1 |
| 0.89 µM | CC(C)c1nc(SCc2ccc(-c3cccc(-c4nnn[nH]4)c3)cc2)c2ccccc2n1 |

Continued, compound first:

| Compound | IC50 |
| --- | --- |
| Cc1nc(SCc2ccc(-c3ccccc3-c3nn[nH]n3)cc2)c2ccccc2n1 | 11 µM |
| Clc1ccc(-c2nc(SCc3ccc(-c4ccccc4-c4nnn[nH]4)cc3)c3ccccc3n2)cc1 | 12 µM |
| CC(C)c1nc(SCc2ccc(-c3ccccc3C#N)cc2)c2ccccc2n1 | > 100 µM |
| N#Cc1ccccc1-c1ccc(CSc2nc(SCc3ccccc3)nc3ccccc23)cc1 | ND(Insoluble) |
| COC(=O)c1cccc(-c2ccc(CSc3nc(C(C)C)nc4ccccc34)cc2)c1 | > 100 µM |
| c1ccc(CSc2nc(SCc3ccc(-c4ccccc4-c4nnn[nH]4)cc3)c3ccccc3n2)cc1 | 7.1 µM |
| O=[N+]([O-])c1ccc(CSc2nc(SCc3ccc(-c4ccccc4-c4nnn[nH]4)cc3)c3ccccc3n2)cc1 | 4.9 µM |
| c1ccc(-c2nnn[nH]2)c(-c2ccc(CSc3nc(SCc4ccc(-c5ccccc5-c5nnn[nH]5)cc4)c4ccccc4n3)cc2)c1 | ND(Insoluble) |
| c1cc(-c2ccc(CSc3ncnc4ccccc34)cc2)cc(-c2nnn[nH]2)c1 | 8.2 µM |
| Cc1nc(SCc2ccc(-c3cccc(-c4nnn[nH]4)c3)cc2)c2ccccc2n1 | 2.5 µM |
| ClC(Cl)(Cl)c1nc(SCc2ccc(-c3ccccc3-c3nnn[nH]3)cc2)c2ccccc2n1 | 2.6 µM |
| CC(C)c1nc(SCc2ccc(-c3ccccc3-c3nn[nH]n3)cc2)c2ccccc2n1 | 0.77 µM |
